The values that follow come from ChEMBL document CHEMBL5532752, “Integrating a quinone substructure into histone deacetylase inhibitors to cope with Alzheimer's disease and cancer” (RSC Med Chem, 2024).

Holding throughout (assay type): functional
The subject of experiment [1] is SH-SY5Y. In words: Cytotoxicity against human SH-SY5Y cells assessed as reduction in cell viability incubated for 24 hrs by MUH reagent based spectrophotometric analysis.
In experiment [2] the test system is SH-SY5Y. Put plainly: Cytotoxicity against human SH-SY5Y cells assessed as reduction in cell viability incubated for 48 hrs by MUH reagent based spectrophotometric analysis.
The test system of experiment [3] is SH-SY5Y. In words: Cytotoxicity against human SH-SY5Y cells assessed as reduction in cell viability incubated for 72 hrs by MUH reagent based spectrophotometric analysis. The method, boiled down: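 SH-SY5Y in DMEM/10% FBS seeded 0.75 × 10⁴ cells/well, after 24 h treated with 0.1–100 μM for 24, 48 or 72 h. Washed, incubated with MUH 0.01 mg/mL in PBS 30 min at 37 °C in the dark; fluorescence ex 330/em 450 nm, normalized to untreated cells. IC50 by nonlinear regression, log(inhibitor) vs normalized response.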

With `O=C(CCCCCNC1=CC(=O)c2ccccc2C1=O)NO`, the figures for the IC50 in the experiment with SH-SY5Y [1], in the experiment with SH-SY5Y [2] and with SH-SY5Y [3] were 80 µM, 26.9 µM and 22.5 µM, respectively.

Regarding `CC1=C(NCCCCCC(=O)NO)C(=O)c2ccccc2C1=O`, the results for the half-maximal inhibitory concentration (IC50) in the experiment with SH-SY5Y [1], in the experiment with SH-SY5Y [2] and in the experiment on SH-SY5Y [3] were 178 µM, 84.4 µM and 53 µM, respectively.

On to `Nc1ccccc1NC(=O)c1ccc(CNC2=CC(=O)c3ccccc3C2=O)cc1`, for which the IC50 (in general, the concentration needed to halve the response being measured) came out at 59.5 µM in the experiment with SH-SY5Y [1], 8.53 µM in the experiment with SH-SY5Y [2] and 4.42 µM with SH-SY5Y [3].

In the case of `O=C(CS)NCCCCNC1=CC(=O)c2ccccc2C1=O`, the IC50 with SH-SY5Y [1], with SH-SY5Y [2] and with SH-SY5Y [3] was more than 100 µM each time.

As for `CC1=C(NCc2ccc(C(=O)NO)cc2)C(=O)c2ccccc2C1=O`, the IC50 worked out at 39 µM in the experiment with SH-SY5Y [1], 19.8 µM in the experiment on SH-SY5Y [2] and 14 µM in the experiment with SH-SY5Y [3].

For the compound `O=C(NO)c1ccc(CNC2=CC(=O)c3ccccc3C2=O)cc1`, the figures for the IC50 with SH-SY5Y [1], in the experiment on SH-SY5Y [2] and in the experiment with SH-SY5Y [3] were 39 µM, 8.67 µM and 7.74 µM, respectively.
